Measurements from ChEMBL document CHEMBL4680084, “New β-Lactam Derivatives Modulate Cell Adhesion and Signaling Mediated by RGD-Binding and Leukocyte Integrins” (J Med Chem, 2016).
Activity calls are given as the source filed them. No cut-off for these calls is given here.

How the values were obtained:
Integrin alpha-5/beta-1 [1] = target: T1, Integrin alpha-5/beta-1 (Homo sapiens, UniProt P05556+P08648); assay: Inhibition of fibronectin binding to alpha5beta1 isolated from human K562 cells incubated for 1 hr by […] competitive solid-phase binding assay; format: tissue-based
In short: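 Plates coated overnight at 4 °C in carbonate buffer pH 9.6 with fibronectin 0.5 µg/mL (αvβ3, αvβ6, α5β1), fibrinogen 10 µg/mL (αIIbβ3, αvβ5) or ICAM-1 (αLβ2). Blocked 1 h in buffer containing Ca/Mg/Mn 1 mM each and 1% BSA. Purified integrin (3–10 µg/mL) incubated with compound (10⁻⁴–10⁻¹⁰ M) 1 h at room temperature. Bound integrin detected with primary antibody then AlexaFluor488 secondary, Ex485/Em535. Duplicate, at least three repeats.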

SK-MEL-24 = assay: Toxicity in human SK-MEL-24 cells assessed as induction of cell necrosis and/or apoptosis incubated for 3 hrs by annexin V-PE and 7-AAD staining based by flow cytometry; details: sk-mel-24, 3 h
In short: (§1)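 After 3 h incubation, cells resuspended in complete medium and stained with annexin V-PE/7-AAD reagent for 20 min at room temperature in the dark. Flow cytometry sorted cells into viable, early apoptotic and late apoptotic/necrotic populations.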

HT-29 = assay: Toxicity in human HT-29 cells assessed as induction of cell necrosis and/or apoptosis incubated for 3 hrs by annexin V-PE and 7-AAD staining based by flow cytometry; details: ht-29, 3 h; in short: as §1
Integrin alpha-V/beta-3 [2] = target: T2, Integrin alpha-V/beta-3 (Homo sapiens, UniProt P05106+P06756); assay: Agonist activity at alphaVbeta3 in human SK-MEL-24 cells assessed as increase in cell adhesion to fibronectin pre-incubated for 30 mins before fibronectin and further incubated for 1 hr by nitrophenyl-N-acetyl-beta-D-glucosaminide substrate based chromogenic assay
In short: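 Compound or methanol vehicle pre-incubated with cells for 30 min at room temperature. Cells then plated on wells coated overnight at 4 °C with fibronectin 10 µg/mL (SK-MEL-24, K562, HT-29) or fibrinogen 10 µg/mL (MCF7, HEL). Seeding was 50,000 cells/well, or 100000 for HEL. Adhesion ran 1 h at room temperature. Wells washed with 1% BSA/PBS. Adherent cells read by hexosaminidase substrate, absorbance 405 nm. Quadruplicate, at least three repeats.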

Integrin alpha-4/beta-1 [3] = target: T3, Integrin alpha-4/beta-1 (Homo sapiens, UniProt P05556+P13612); assay: Agonist activity at alpha4beta1 in human Jurkat E6.1 cells assessed as increase in cell adhesion to VCAM1 pre-incubated for 30 mins before VCAM1 and further incubated for 30 mins by […]; format: cell-based
In short: (§2)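 Jurkat E6.1 cells labelled with CellTracker green CMFDA (12.5 µM, 30 min, 37 °C), washed, then pre-incubated 30 min at 37 °C with compound or methanol. Plated at 500,000/well on VCAM-1 (α4β1) or ICAM-1 (αLβ2) coated wells (5 µg/mL) for 30 min at 37 °C. Cells lysed in 0.5% Triton X-100; fluorescence read Ex485/Em535. Quadruplicate, at least three repeats.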

[4] = target: Integrin alpha-L/beta-2 (LFA-1) (Homo sapiens, UniProt P05107+P20701); assay: Agonist activity at alphaLbeta2 in human Jurkat E6.1 cells assessed as increase in cell adhesion to ICAM1 pre-incubated for 30 mins before ICAM1 and further incubated for 30 mins by […]; format: cell-based; in short: as §2
Integrin alpha-4/beta-1 [5] = target: T3, Integrin alpha-4/beta-1; assay: Inhibition of fibronectin binding to […] isolated from human Jurkat E6.1 cells incubated for 1 hr by scintillation-proximity assay based competitive solid-phase binding assay; format: tissue-based
Integrin alpha-4/beta-1 [6] = target: T3, Integrin alpha-4/beta-1; assay: Agonist activity at alpha4beta1 in human Jurkat E6.1 cells assessed as increase in cell adhesion to VCAM1 at 10 ug/ml pre-incubated for 30 mins and further incubated for 30 mins in presence of neutralizing antibody against the alpha4 integrin subunit by nitrophenyl-N-acetyl-beta-D-glucosaminide substrate based chromogenic assay; details: dose 10.0 µg/ml, time 60.0 min
In short: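 Agonist-coated wells (10 µg/mL in methanol). Cells pre-treated 10 min before plating with neutralizing anti-α5, anti-αv or anti-α4 antibody (10 µg/mL), or pre-incubated with c(-RGDfV) (1 µM). K562 plated at 50,000/well and Jurkat E6.1 at 500,000/well. Adhesion quantified as in the standard assay.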

[7] = target: Integrin alpha-IIb/beta-3 (Homo sapiens, UniProt P05106+P08514); assay: Inhibition of fibrinogen binding to alpha2bbeta3 isolated from human HEL cells incubated for 1 hr by […] competitive solid-phase binding assay
Integrin alpha-5/beta-1 [8] = target: T1, Integrin alpha-5/beta-1; assay: Agonist activity at alpha5beta1 in human K562 cells assessed as increase in cell adhesion to fibronectin at 10 ug/ml […] and further incubated for 1 hr in presence of neutralizing antibody against the alpha5 integrin subunit by nitrophenyl-N-acetyl-beta-D-glucosaminide substrate based chromogenic assay; details: dose 10.0 µg/ml, time 90.0 min
Integrin alpha-V/beta-3 [9] = target: T2, Integrin alpha-V/beta-3; assay: Agonist activity at human alphaVbeta3 expressed in HEK293 cells assessed as reduction in fibronectin-induced ERK1/2 phosphorylation at 1 to 100 nM by Western blot analysis; format: cell-based; details: filed as agonist, dose 1-100 nM
[10] = target: Integrin alpha-L/beta-2 (LFA-1) (Homo sapiens) (UniProt P20701+P05107); assay: Antagonist activity at alphaLbeta2 in human Jurkat E6.1 cells assessed as reduction in ICAM-1-induced ERK1/2 phosphorylation by Western blot analysis; format: cell-based; details: filed as antagonist
[11] = target: Integrin alpha-L/beta-2 (Homo sapiens); assay: Binding affinity to human alphaLbeta2 incubated for 1 hr by scintillation-proximity assay based competitive solid-phase binding assay

Compound	IC50 (Integrin alpha-5/beta-1 [1]) [nM]	Activity (SK-MEL-24)	Activity (HT-29)	EC50 (Integrin alpha-V/beta-3 [2]) [nM]	EC50 (Integrin alpha-4/beta-1 [3]) [nM]	EC50 [4] [nM]	IC50 (Integrin alpha-4/beta-1 [5]) [nM]	Activity (Integrin alpha-4/beta-1 [6])	IC50 [7] [nM]	Activity (Integrin alpha-5/beta-1 [8])	Activity (Integrin alpha-V/beta-3 [9])	Activity [10]	IC50 [11] [nM]
Cc1ccccc1NC(=O)N1C(=O)CC1CC(=O)NCC(=O)O (stereo not given)	52	Non-Toxic	Non-Toxic	> 5000	> 5000	> 5000	> 1000	inactive					
NCc1ccc(NC(=O)N2C(=O)CC2CC(=O)NCCC(=O)O)cc1.O=C(O)C(F)(F)F (stereo not given)	5.5	Non-Toxic	Non-Toxic	> 5000	> 5000	> 5000		inactive	> 1000				
Nc1ccc(CNC(=O)N2C(=O)CC2CC(=O)O)cc1.O=C(O)C(F)(F)F (stereo not given)	9.7	Non-Toxic	Non-Toxic				498		> 1000	inactive	Active	Dose-dependent effect	6.7
